Assay results taken from ChEMBL document CHEMBL3244309, “Structure-activity relationships of aminoalkyl and -aryl glycosides having insulin-like activity” (1978).

How the values were obtained:
Type in all cases: functional
[1] = Insulin-like activity in albino CD rat fat cells assessed as stimulation of oxidation of [14C]glucose to 14CO2 at 100 ug/ml after 2 hrs by scintillation counting analysis relative to insulin
[2] = Insulin-like activity in albino CD rat fat cells assessed as stimulation of oxidation of [14C]glucose to 14CO2 at 750 ug/ml after 2 hrs by scintillation counting analysis relative to insulin
[3] = Insulin-like activity in albino CD rat fat cells assessed as stimulation of oxidation of [14C]glucose to 14CO2 at 50 ug/ml after 2 hrs by scintillation counting analysis relative to insulin
Rattus norvegicus [4] = assay: In vivo insulin-like activity in rat omental adipose tissue assessed as stimulation of lipogenesis by measuring conversion of [14C]glucose to [14C]lipids at 500 mg/kg, ip after 2 hrs; details: route intraperitoneal
Summary of the method: (§1)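 Overnight-fasted female rats (140–150 g) given one ip injection of saccharide neutralized to pH 7.5 with 0.1 N HCl, together with [14C]glucose (2 μCi/rat), in physiological saline. Controls received the same solution without saccharide or insulin; insulin reference was 200 mU/kg. After 2 h, 14C incorporated per gram of tissue was measured: diaphragm glycogen and omental adipose total lipids. Mean of five animals, % above control.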

Rattus norvegicus [5] = assay: In vivo insulin-like activity in rat diaphragm muscle assessed as stimulation of glycogenolysis by measuring conversion of [14C]glucose to [14C]glycogen at 500 mg/kg, ip after 2 hrs; details: route intraperitoneal, in the assay text read “glycogenesis” for “glycogenolysis”; summary of the method: as §1

Row | SMILES | Activity [1] | further results
1 | Nc1ccc(O[C@H]2O[C@H](CO)[C@@H](O)[C@H](O)[C@@H]2O)cc1 | 2.9% | Activity [2]: 23.9%
2 | NCCCCCCC(=O)NCCCCCCS[C@H]1O[C@H](CO)[C@@H](O)[C@H](O)[C@@H]1O | 47.1% | 
3 | NCCCCCCCCS[C@H]1O[C@H](CO)[C@@H](O)[C@H](O)[C@@H]1O | 0% | 
4 | NCCCCCCS[C@H]1O[C@H](CO)[C@@H](O)[C@H](O)[C@@H]1O | 40.8% | Activity [3]: 132.4%
5 | NCCCCCCS | 15.5% | 
6 | CSCCCCCCN | 24.8% | 
7 | NCCCCCCSCC(O)CO (configuration not stated) | 6.9% | 
8 | O=C([O-])CCCCCS[C@H]1O[C@H](CO)[C@@H](O)[C@H](O)[C@@H]1O.[Na+] | 0% | 
9 | CCCCCCCS[C@H]1O[C@H](CO)[C@@H](O)[C@H](O)[C@@H]1O | 0% | 
10 | CNCCCCCCS[C@H]1O[C@H](CO)[C@@H](O)[C@H](O)[C@@H]1O | 0% | 
11 | CN(C)CCCCCCS[C@H]1O[C@H](CO)[C@@H](O)[C@H](O)[C@@H]1O | 0% | 
12 | C[N+](C)(C)CCCCCCS[C@H]1O[C@H](CO)[C@@H](O)[C@H](O)[C@@H]1O.[I-] | 0% | 
13 | N[C@@H]1O[C@H](CO)[C@@H](O)[C@H](O)[C@@H]1O | 0% | 
14 | NC[C@H]1O[C@H](CO)[C@@H](O)[C@H](O)[C@@H]1O | 0% | 
15 | NCCS[C@H]1O[C@H](CO)[C@@H](O)[C@H](O)[C@@H]1O | 0% | 
16 | NCCCCS[C@H]1O[C@H](CO)[C@@H](O)[C@H](O)[C@@H]1O | 0% | 
17 | NCCCCCS[C@H]1O[C@H](CO)[C@@H](O)[C@H](O)[C@@H]1O | 6.1% | 
18 | NCCCCCCCS[C@H]1O[C@H](CO)[C@@H](O)[C@H](O)[C@@H]1O | 14.8% | 
19 | Nc1ccc(CS[C@H]2O[C@H](CO)[C@@H](O)[C@H](O)[C@@H]2O)cc1 | 0% | 
20 | NCc1ccc(CS[C@H]2O[C@H](CO)[C@@H](O)[C@H](O)[C@@H]2O)cc1 | 9.2% | 
21 | NCc1ccccc1O[C@H]1O[C@H](CO)[C@@H](O)[C@H](O)[C@@H]1O | 0% | 
22 | NCc1ccc(O[C@H]2O[C@H](CO)[C@@H](O)[C@H](O)[C@@H]2O)cc1 | 6.4% | 
23 | NCCCCCCS[C@@H]1O[C@H](CO)[C@@H](O)[C@H](O)[C@@H]1O | 80% | Activity (Rattus norvegicus [4]): 86%; Activity [3]: 109.7%; Activity (Rattus norvegicus [5]): 74%
24 | NCCCCCCSC[C@@H](O)[C@@H](O)[C@H](O)[C@H](O)CO |  | Activity [3]: 0%

Row | SMILES | Activity [1] | further results
25 | NCCCCCCSC1O[C@H]([C@H](O)CO)[C@H](O)[C@@H]1O (some centres not stated) |  | Activity [3]: 93.6%
26 | NCCCCCCS[C@@H]1O[C@H](CO)[C@@H](O)[C@H](O)[C@H]1O | 43.8% | 
27 | NCCCCCCO[C@@H]1O[C@H](CO)[C@@H](O)[C@H](O)[C@H]1O | 23.3% | 
28 | NCCCCCCO[C@H]1O[C@H](CO)[C@@H](O)[C@H](O)[C@@H]1O | 23.3% | 
29 | NCCCCCC(=O)N[C@@H]1O[C@H](CO)[C@@H](O)[C@H](O)[C@@H]1O | 2.6% | 
30 | NCCCCCCC(=O)N[C@@H]1O[C@H](CO)[C@@H](O)[C@H](O)[C@@H]1O | 20.5% | 
31 | NCCCCCCCC(=O)N[C@@H]1O[C@H](CO)[C@@H](O)[C@H](O)[C@@H]1O | 22.4% | 
32 | NCCCCCCS(=O)(=O)[C@H]1O[C@H](CO)[C@@H](O)[C@H](O)[C@@H]1O | 33.3% | 
33 | NCCCCCCS[C@H]1O[C@H](CO)[C@H](O)[C@@H](O)[C@@H]1O | 63.7% | 
34 | NCCCCCCS[C@@H]1O[C@H](CO)[C@H](O)[C@@H](O)[C@@H]1O | 75.2% | 
35 | NCCCCCCS[C@H]1O[C@H](CO)[C@H](O)[C@H](O)[C@@H]1O |  | Activity [3]: 109.9%
36 | NCCCCCCS[C@@H]1O[C@H](CO)[C@H](O)[C@H](O)[C@H]1O | 68.8% | 
37 | NCCCCCCS[C@H]1O[C@H](CO[C@H]2O[C@H](CO)[C@@H](O)[C@H](O)[C@@H]2O)[C@@H](O)[C@H](O)[C@@H]1O | 21.6% | 
38 | NCCCCCCS[C@H]1O[C@H](CO)[C@@H](O[C@H]2O[C@H](CO)[C@@H](O)[C@H](O)[C@@H]2O)[C@H](O)[C@@H]1O | 37.3% | 
39 | NCCCCCCS[C@H]1O[C@H](CO)[C@@H](O)[C@H](O[C@H]2O[C@H](CO)[C@@H](O)[C@H](O)[C@@H]2O)[C@@H]1O | 15.7% | 
40 | NCCCCCCS[C@H]1O[C@H](CO)[C@@H](O)[C@H](O)[C@@H]1O[C@H]1O[C@H](CO)[C@@H](O)[C@H](O)[C@@H]1O | 21.6% | 
41 | NCCCCCCS[C@@H]1O[C@H](CO)[C@@H](O)[C@H](O)[C@@H]1O[C@H]1O[C@H](CO)[C@@H](O)[C@H](O)[C@@H]1O | 0% | 
42 | C[C@H]1O[C@H](SCCCCCCN)[C@@H](O)[C@@H](O)[C@@H]1O | 0% | 
43 | COC[C@H]1O[C@H](SCCCCCCN)[C@@H](O)[C@@H](O)[C@@H]1O | 37.5% | 
44 | NCCCCCCS[C@H]1O[C@H](CO)[C@@H](OC(N)=O)[C@H](O)[C@@H]1O | 64.2% | 
45 | NCCCCCCS[C@H]1O[C@H](COC(N)=O)[C@@H](O)[C@H](O)[C@@H]1O | 102.9% | 
46 | CNC(=O)NC[C@H]1O[C@@H](SCCCCCCN)[C@@H](O)[C@@H](O)[C@@H]1O |  | Activity [3]: 129%
47 | CC(=O)N[C@@H]1[C@@H](O)[C@H](O)[C@@H](CO)O[C@H]1SCCCCCCN | 36.3% | 
